Results from ChEMBL document CHEMBL4002589, “Tri- and Tetrasubstituted Pyridinylimidazoles as Covalent Inhibitors of c-Jun N-Terminal Kinase 3” (J Med Chem, 2017).

Legend:
[1] = target: Casein kinase I isoform gamma-3 (Homo sapiens) (UniProt Q9Y6M4); assay: Inhibition of CK1 gamma3 (unknown origin) assessed as residual activity at 1 uM relative to control
Summary of the method: (§1)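 Each inhibitor is tested at a single concentration, 1 µM or 0.5 µM depending on the compound. Results are reported as residual kinase activity.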

[2] = target: Dual specificity protein kinase CLK4 (Homo sapiens) (UniProt Q9HAZ1); assay: Inhibition of CLK4 (unknown origin) assessed as residual activity at 1 uM relative to control; summary of the method: as §1
[3] = target: T1, Dual specificity mitogen-activated protein kinase kinase 7 (Homo sapiens) (UniProt O14733); assay: Inhibition of full length human GST-HIS tagged MKK7 expressed in Sf9 cells assessed as residual activity at 1 uM relative to control; summary of the method: as §1
T1 sequence (whole entry): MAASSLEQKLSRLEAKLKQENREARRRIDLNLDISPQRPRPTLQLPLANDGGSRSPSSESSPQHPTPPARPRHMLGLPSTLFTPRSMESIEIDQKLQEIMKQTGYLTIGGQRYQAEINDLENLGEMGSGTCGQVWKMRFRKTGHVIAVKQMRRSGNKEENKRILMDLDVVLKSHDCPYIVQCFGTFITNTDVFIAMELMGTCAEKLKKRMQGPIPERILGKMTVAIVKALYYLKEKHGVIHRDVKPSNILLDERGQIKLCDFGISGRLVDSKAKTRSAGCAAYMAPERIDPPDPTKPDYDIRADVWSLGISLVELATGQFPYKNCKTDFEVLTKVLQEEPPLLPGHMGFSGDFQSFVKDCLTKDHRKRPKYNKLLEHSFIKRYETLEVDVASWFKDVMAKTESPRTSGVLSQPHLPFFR

[4] = target: T2, Serine/threonine-protein kinase D3 (Homo sapiens) (UniProt O94806); assay: Inhibition of human PKC-nu (3 to 890 residues) expressed in Sf9 cells assessed as residual activity at 1 uM relative to control; summary of the method: as §1
T2 sequence (whole entry): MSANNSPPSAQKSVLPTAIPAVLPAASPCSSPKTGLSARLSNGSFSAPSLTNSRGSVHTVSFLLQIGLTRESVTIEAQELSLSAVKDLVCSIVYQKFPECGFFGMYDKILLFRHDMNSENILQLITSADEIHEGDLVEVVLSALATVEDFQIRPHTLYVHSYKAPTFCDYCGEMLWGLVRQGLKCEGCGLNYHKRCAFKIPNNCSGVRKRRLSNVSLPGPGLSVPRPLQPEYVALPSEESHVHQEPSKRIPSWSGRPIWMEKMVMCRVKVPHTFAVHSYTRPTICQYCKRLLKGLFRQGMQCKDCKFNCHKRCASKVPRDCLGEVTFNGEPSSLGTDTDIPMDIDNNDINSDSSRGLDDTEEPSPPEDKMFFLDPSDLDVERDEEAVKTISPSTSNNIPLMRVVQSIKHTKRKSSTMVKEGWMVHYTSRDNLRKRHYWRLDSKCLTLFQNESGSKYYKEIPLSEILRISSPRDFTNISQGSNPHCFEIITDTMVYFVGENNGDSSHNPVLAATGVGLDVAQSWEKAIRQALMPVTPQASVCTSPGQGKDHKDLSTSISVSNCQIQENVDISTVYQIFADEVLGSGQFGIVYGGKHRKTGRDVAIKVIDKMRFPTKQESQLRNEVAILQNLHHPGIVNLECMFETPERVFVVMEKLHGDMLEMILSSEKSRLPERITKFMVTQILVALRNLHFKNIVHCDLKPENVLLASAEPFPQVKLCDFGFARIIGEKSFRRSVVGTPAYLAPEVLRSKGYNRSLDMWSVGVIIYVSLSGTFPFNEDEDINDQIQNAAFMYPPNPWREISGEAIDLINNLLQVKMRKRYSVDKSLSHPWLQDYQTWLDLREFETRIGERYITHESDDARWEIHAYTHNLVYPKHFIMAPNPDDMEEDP

[5] = Drug metabolism in human liver microsomes at 100 uM preincubated with NADPH regenerating system for 5 mins followed by addition of liver microsomes measured after 190 mins by LC-MS analysis; type: ADME, microsome; conditions: read-out: Drug metabolism

Casein kinase I isoform gamma-3 (Homo sapiens), sequence (Q9Y6M4 whole entry, looked up, canonical isoform): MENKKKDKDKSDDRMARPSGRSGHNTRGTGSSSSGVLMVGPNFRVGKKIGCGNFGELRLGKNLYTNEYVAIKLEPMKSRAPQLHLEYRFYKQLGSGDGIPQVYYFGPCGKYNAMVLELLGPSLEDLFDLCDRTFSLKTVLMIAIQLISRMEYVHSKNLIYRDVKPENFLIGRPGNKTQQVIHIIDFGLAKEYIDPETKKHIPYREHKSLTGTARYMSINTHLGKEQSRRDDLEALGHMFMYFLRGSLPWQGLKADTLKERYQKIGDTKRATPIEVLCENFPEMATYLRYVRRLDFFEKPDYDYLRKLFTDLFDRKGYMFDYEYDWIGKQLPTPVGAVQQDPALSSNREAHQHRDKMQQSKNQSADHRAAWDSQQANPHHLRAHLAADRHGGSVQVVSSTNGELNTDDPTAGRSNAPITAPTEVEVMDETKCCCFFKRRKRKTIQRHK
Dual specificity protein kinase CLK4 (Homo sapiens), sequence (Q9HAZ1 whole entry, looked up): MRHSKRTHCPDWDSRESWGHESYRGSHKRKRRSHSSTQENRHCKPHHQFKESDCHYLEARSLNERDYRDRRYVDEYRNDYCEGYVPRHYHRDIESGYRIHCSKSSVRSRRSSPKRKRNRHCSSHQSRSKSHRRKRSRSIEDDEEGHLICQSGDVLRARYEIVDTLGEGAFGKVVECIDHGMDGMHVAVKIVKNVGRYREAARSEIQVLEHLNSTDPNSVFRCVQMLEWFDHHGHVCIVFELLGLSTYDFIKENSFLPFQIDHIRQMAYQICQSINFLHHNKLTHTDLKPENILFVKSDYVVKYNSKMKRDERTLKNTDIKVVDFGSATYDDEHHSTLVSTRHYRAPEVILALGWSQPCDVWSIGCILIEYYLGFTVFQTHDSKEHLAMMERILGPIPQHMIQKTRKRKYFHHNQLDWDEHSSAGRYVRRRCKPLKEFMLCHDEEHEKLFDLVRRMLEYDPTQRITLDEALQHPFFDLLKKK

Activity [1]: 10 to 29%
Activity [2]: 10 to 29%
Activity [3]: 10 to 29%
Activity [4]: 10 to 29%
metabolised at 190 min, 100 µM [5]: 31%
Structure (SMILES): C=CC(=O)Nc1cccc(C(=O)Nc2ccc(Nc3cc(-c4[nH]c(SC)nc4C)ccn3)cc2)c1
